Values after ≈ are worked out from the molar mass of the structure shown.
Columns and labels:
Felis catus = assay: Effective dose for lowering blood pressure in anesthetized cat when administered intravenously; format: functional; conditions: iv
Method in brief: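 Cats of either sex, 3–4 kg, under ether induction and chloralose (70 mg/kg iv). Compounds in distilled water or propylene glycol were given iv via the femoral vein at 0.01–10 mg/kg. Fall in mean arterial pressure read 10 min post-dose. ED20 taken graphically from the log dose-response curve, with doses run in triplicate.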

Cavia porcellus [1] = organism: Cavia porcellus; assay: Positive inotropic activity in spontaneously beating guinea pig atria; format: functional, organism-based
Method in brief: (§1)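 Guinea pig atria, spontaneously beating, in Ringer solution at 32 °C gassed with 95% O2/5% CO2. Isometric force recorded at 0.5–1 g initial tension after 30 min stabilization. Compounds in water or propylene glycol given cumulatively at 0.01–30 μg/mL, with 7 min contact per dose. EC50 for a 50% force increase taken graphically from the dose-response curve, in triplicate.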

Cavia porcellus [2] = organism: Cavia porcellus; assay: Positive inotropic activity was assessed in spontaneously beating guinea pig atria; NA=Not active; format: functional, organism-based; method in brief: as §1

Structure (SMILES)	ED20 (Felis catus) [mg/kg]	EC50 (Cavia porcellus [1]) [µg/mL]	EC50 (Cavia porcellus [2])
C=C[C@@]1(C)CC(=O)[C@]2(O)C3(C)C(C(O)C(OC(=O)CNC(C)(C)C)[C@@]2(C)O1)C(C)(C)CC[C@@H]3O.Cl (stereo partly drawn)	1	> 30	–
C=C[C@@]1(C)CC(=O)[C@]2(O)C3(C)C(C(O)C(OC(=O)CCN4C(=O)c5ccccc5C4=O)[C@@]2(C)O1)C(C)(C)CC[C@@H]3O (stereo partly drawn)	10	> 30	–
C=C[C@@]1(C)CC(=O)[C@]2(O)C3(C)C(C(O)C(OC(=O)CCCN4CCOCC4)[C@@]2(C)O1)C(C)(C)CC[C@@H]3O.Cl (stereo partly drawn)	1.8	10	–
C=C[C@@]1(C)CC(=O)[C@]2(O)C3(C)C(C(OC(=O)CNCc4ccccc4)C(O)[C@@]2(C)O1)C(C)(C)CC[C@@H]3O.Cl (stereo partly drawn)	3.5	10	–
C=C[C@@]1(C)CC(=O)[C@]2(O)C3(C)C(C(OC(=O)CCCN4CCOCC4)C(O)[C@@]2(C)O1)C(C)(C)CC[C@@H]3O.Cl (stereo partly drawn)	2	–	Not Active
C=C[C@@]1(C)CC(=O)[C@]2(O)C3(C)C(C(O)C(OC(=O)Cn4nnc5ccccc54)[C@@]2(C)O1)C(C)(C)CC[C@@H]3O (stereo partly drawn)	3	> 30	–
C=C[C@@]1(C)CC(=O)[C@]2(O)C3(C)C(C(O)C(OC(=O)C(C)Nc4ccccc4)[C@@]2(C)O1)C(C)(C)CC[C@@H]3O (stereo partly drawn)	3	–	Not Active
C=C[C@@]1(C)CC(=O)[C@]2(O)C3(C)C(C(O)C(OC(=O)CN(C)C4CCCCC4)[C@@]2(C)O1)C(C)(C)CC[C@@H]3O (stereo partly drawn)	10	–	Not Active
C=C[C@@]1(C)CC(=O)[C@]2(O)C3(C)C(C(O)C(OC(=O)C(C)N4CCCCC4)[C@@]2(C)O1)C(C)(C)CC[C@@H]3O (stereo partly drawn)	4.5	> 30	–
C=C[C@@]1(C)CC(=O)[C@]2(O)C3(C)C(C(OC(=O)C(C)N4CCCCC4)C(O)[C@@]2(C)O1)C(C)(C)CC[C@@H]3O.Cl (stereo partly drawn)	1	–	Not Active
C=C[C@@]1(C)CC(=O)[C@]2(O)C3(C)C(C(O)C(OC(=O)CN(CC)CC)[C@@]2(C)O1)C(C)(C)CC[C@@H]3O.Cl (stereo partly drawn)	2	10	–
C=C[C@@]1(C)CC(=O)[C@]2(O)C3(C)C(C(OC(=O)C(C)N4CCOCC4)C(O)[C@@]2(C)O1)C(C)(C)CC[C@@H]3O.Cl (stereo partly drawn)	3	> 30	–
C=C[C@@]1(C)CC(=O)[C@]2(O)C3(C)C(C(O)C(OC(=O)CN4CCSCC4)[C@@]2(C)O1)C(C)(C)CC[C@@H]3O.Cl (stereo partly drawn)	3	> 30	–
C=C[C@@]1(C)CC(=O)[C@]2(O)C3(C)C(C(O)C(OC(=O)CNc4ccccc4)[C@@]2(C)O1)C(C)(C)CC[C@@H]3O (stereo partly drawn)	2	> 10	–
C=C[C@@]1(C)CC(=O)[C@]2(O)C3(C)C(C(O)C(OC(=O)CCCCCCCCCCCN4CCOCC4)[C@@]2(C)O1)C(C)(C)CC[C@@H]3O.Cl (stereo partly drawn)	1.6	–	Not Active
C=C[C@@]1(C)CC(=O)[C@]2(O)C3(C)C(C(O)C(OC(=O)CCCCN4CCCCC4)[C@@]2(C)O1)C(C)(C)CC[C@@H]3O.Cl (stereo partly drawn)	1	30	–
C=C[C@@]1(C)CC(=O)[C@]2(O)C3(C)C(C(O)C(OC(=O)CCN4CCOCC4)[C@@]2(C)O1)C(C)(C)CC[C@@H]3O.Cl (stereo partly drawn)	–	–	Not Active
C=C[C@@]1(C)CC(=O)[C@]2(O)C3(C)C(C(O)C(OC(=O)Cn4cc(C(=O)OCC)c(=O)c5ccc(C(F)(F)F)cc54)[C@@]2(C)O1)C(C)(C)CC[C@@H]3O (stereo partly drawn)	–	–	Not Active
C=C[C@@]1(C)CC(=O)[C@]2(O)C3(C)C(C(OC(=O)CN4CCN(C)CC4)C(O)[C@@]2(C)O1)C(C)(C)CC[C@@H]3O.Cl (stereo partly drawn)	1.3	30	–
C=C[C@@]1(C)CC(=O)[C@]2(O)C3(C)C(C(O)C(OC(=O)CN4CCCC(C)C4)[C@@]2(C)O1)C(C)(C)CC[C@@H]3O.Cl (stereo partly drawn)	10	> 30	–
C=C[C@@]1(C)CC(=O)[C@]2(O)C3(C)C(C(OC(=O)CCN4CCN(C)CC4)C(O)[C@@]2(C)O1)C(C)(C)CC[C@@H]3O.Cl (stereo partly drawn)	1.4	0.2	–
C=C[C@@]1(C)CC(=O)[C@]2(O)C3(C)C(C(O)C(OC(=O)Cn4cnc5c4c(=O)n(C)c(=O)n5C)[C@@]2(C)O1)C(C)(C)CC[C@@H]3O (stereo partly drawn)	3	0.74 (≈ 1.26 µM)	–
C=C[C@@]1(C)CC(=O)[C@]2(O)C3(C)C(C(OC(=O)C(C)N4CCN(C)CC4)C(O)[C@@]2(C)O1)C(C)(C)CC[C@@H]3O.Cl (stereo partly drawn)	3	–	Not Active
C=C[C@@]1(C)CC(=O)[C@]2(O)C3(C)C(C(OC(=O)CN4CCCC(C)C4)C(O)[C@@]2(C)O1)C(C)(C)CC[C@@H]3O.Cl (stereo partly drawn)	5.4	> 30	–

Structure (SMILES)	ED20 (Felis catus) [mg/kg]	EC50 (Cavia porcellus [1]) [µg/mL]	EC50 (Cavia porcellus [2])
C=C[C@@]1(C)CC(=O)[C@]2(O)C3(C)C(C(OC(=O)Cn4cnc5c4c(=O)n(C)c(=O)n5C)C(O)[C@@]2(C)O1)C(C)(C)CC[C@@H]3O (stereo partly drawn)	4.5	3 (≈ 5.1 µM)	–
C=C[C@@]1(C)CC(=O)[C@]2(O)C3(C)C(C(OC(=O)C(C)Nc4ccccc4)C(O)[C@@]2(C)O1)C(C)(C)CC[C@@H]3O.Cl (stereo partly drawn)	6.2	–	Not Active
C=C[C@@]1(C)CC(=O)[C@]2(O)C3(C)C(C(O)C(OC(=O)CN4CCC(O)CC4)[C@@]2(C)O1)C(C)(C)CC[C@@H]3O.Cl (stereo partly drawn)	3	> 30	–
CC(CCc1ccc(O)cc1)NCCc1ccc(O)c(O)c1 (stereo not drawn) [DOBUTAMINE]	–	0.3 (≈ 0.995 µM)	–
C=C[C@@]1(C)CC(=O)[C@]2(O)C3(C)C(C(O)C(OC(=O)CN4CCN(C)CC4)[C@@]2(C)O1)C(C)(C)CC[C@@H]3O.Cl (stereo partly drawn)	0.9	> 30	–
C=C[C@@]1(C)CC(=O)[C@]2(O)C3(C)C(C(OC(=O)CCCCN4CCCCC4)C(O)[C@@]2(C)O1)C(C)(C)CC[C@@H]3O.Cl (stereo partly drawn)	1	> 30	–
C=C[C@@]1(C)CC(=O)[C@]2(O)C3(C)C(C(O)C(OC(=O)CCCn4cnc5c4c(=O)n(C)c(=O)n5C)[C@@]2(C)O1)C(C)(C)CC[C@@H]3O (stereo partly drawn)	3	–	Not Active
C=C[C@@]1(C)CC(=O)[C@]2(O)C3(C)C(C(O)C(OC(=O)Cn4cnc5ccccc54)[C@@]2(C)O1)C(C)(C)CC[C@@H]3O (stereo partly drawn)	10	–	Not Active
C=C[C@@]1(C)CC(=O)[C@]2(O)C3(C)C(C(O)C(OC(=O)CCN4CCN(C)CC4)[C@@]2(C)O1)C(C)(C)CC[C@@H]3O.Cl (stereo partly drawn)	–	–	Not Active
C=C[C@@]1(C)CC(=O)[C@]2(O)C3(C)C(C(O)C(OC(=O)CN4CCCCC4)[C@@]2(C)O1)C(C)(C)CC[C@@H]3O.Cl (stereo partly drawn)	10	> 30	–
C=C[C@@]1(C)CC(=O)[C@]2(O)C3(C)C(C(OC(=O)CN4CCCC4)C(O)[C@@]2(C)O1)C(C)(C)CC[C@@H]3O.Cl (stereo partly drawn)	1	3	–
C=C[C@@]1(C)CC(=O)[C@]2(O)C3(C)C(C(O)C(OC(=O)CN4CCC(C)CC4)[C@@]2(C)O1)C(C)(C)CC[C@@H]3O.Cl (stereo partly drawn)	10	> 30	–
C=C[C@@]1(C)CC(=O)[C@]2(O)C3(C)C(C(OC(=O)CN4CCC(O)(c5ccccc5)CC4)C(O)[C@@]2(C)O1)C(C)(C)CC[C@@H]3O (stereo partly drawn)	5	3 (≈ 5.12 µM)	–
C=C[C@@]1(C)CC(=O)[C@]2(O)C3(C)C(C(O)C(OC(=O)C(C)n4cnc5c4c(=O)n(C)c(=O)n5C)[C@@]2(C)O1)C(C)(C)CC[C@@H]3O (stereo partly drawn)	5	0.9 (≈ 1.49 µM)	–
C=C[C@@]1(C)CC(=O)[C@]2(O)C3(C)C(C(OC(=O)CN4CCCCCC4)C(O)[C@@]2(C)O1)C(C)(C)CC[C@@H]3O.Cl (stereo partly drawn)	1	1.9	–
C=C[C@@]1(C)CC(=O)[C@]2(O)C3(C)C(C(OC(=O)CN4CCC(NC(=O)c5ccccc5)CC4)C(O)[C@@]2(C)O1)C(C)(C)CC[C@@H]3O (stereo partly drawn)	4	1.2 (≈ 1.96 µM)	–
C=C[C@@]1(C)CC(=O)[C@]2(O)C3(C)C(C(O)C(OC(=O)CN4CCCC4)[C@@]2(C)O1)C(C)(C)CC[C@@H]3O.Cl (stereo partly drawn)	4	1.8	–
C=C[C@@]1(C)CC(=O)[C@]2(O)C3(C)C(C(O)C(OC(=O)CCN4CCCCC4)[C@@]2(C)O1)C(C)(C)CC[C@@H]3O.Cl (stereo partly drawn)	–	1	–
C=C[C@@]1(C)CC(=O)[C@]2(O)C3(C)C(C(O)C(OC(=O)Cn4c(=O)c5c(ncn5COCCOC)n(C)c4=O)[C@@]2(C)O1)C(C)(C)CC[C@@H]3O (stereo partly drawn)	6	2 (≈ 3.02 µM)	–
C=C[C@@]1(C)CC(=O)[C@]2(O)C3(C)C(C(O)C(OC(=O)CCCN4CCCCC4)[C@@]2(C)O1)C(C)(C)CC[C@@H]3O.Cl (stereo partly drawn)	0.3	> 30	–
Nc1cc(N2CCCCC2)nc(N)[n+]1[O-] [MINOXIDIL]	0.9	–	–
C=C[C@@]1(C)CC(=O)[C@]2(O)C3(C)C(C(O)C(OC(=O)C(C)(C)N4CCOCC4)[C@@]2(C)O1)C(C)(C)CC[C@@H]3O.Cl (stereo partly drawn)	1.8	3	–
C=C[C@@]1(C)CC(=O)[C@]2(O)C3(C)C(C(OC(=O)CN4CCSCC4)C(O)[C@@]2(C)O1)C(C)(C)CC[C@@H]3O.Cl (stereo partly drawn)	5	1.5	–

From ChEMBL document CHEMBL1123969, “Cardiovascular effects of new water-soluble derivatives of forskolin” (J Med Chem, 1988)
